Assay results as given in article PMC7225057 (Journal of molecular biology, 2020).
Numbering of substitutions follows the chain as printed. Residues, ends and D or L forms follow the SMILES beside them. *: point of attachment. FITC = O=C1OC2(c3ccc(O)cc3Oc3cc(O)ccc32)c2ccc(NC(=S)*)cc21; Ahx = NCCCCCC(=O)O

How the values were obtained:
CTR ECD = conditions: isolated ECD; cited from earlier work
[1] = tested on: Pituitary adenylate cyclase activating polypeptide (PACAP) type I (PAC1) receptor; conditions: tunicamycin treatment, binding capacity not altered; cited from earlier work
[2] = molecular target: T1, RAMP1-CTR.34–141 WT (inactive PNGase F) (Homo sapiens, UniProt O60894+P30988, fusion); test: FP saturation binding, RAMP1-CTR.34–141 WT, inactive PNGase F; conditions: Figure S8D, 10 nM probe, pH 7.4, mean ± SEM, N = 3
T1 sequence (P30988 34-141): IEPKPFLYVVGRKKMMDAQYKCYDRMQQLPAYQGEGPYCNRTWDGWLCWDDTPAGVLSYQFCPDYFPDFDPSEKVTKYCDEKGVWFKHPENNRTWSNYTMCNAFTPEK
Summary of the method: (§1)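 RAMP1-CTR ECD fusion WT was expressed in HEK293S GnTI cells, TEV-cleaved to remove MBP, then purified by IMAC/SEC. FP saturation binding at room temperature used 10 nM FITC-peptide probe and titrated receptor. Buffer: HEPES pH 7.4 with BSA, maltose, EDTA, Tween 20. Duplicates, pKD by nonlinear fit.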

[3] = molecular target: RAMP1-CTR.34–141 WT (PNGase F) (Homo sapiens, UniProt O60894+P30988, N125D/N130D/N73D); test: FP saturation binding, RAMP1-CTR.34–141 WT, PNGase F; conditions: Figure S8D, 10 nM probe, pH 7.4, N = 3
Summary of the method: as §1

RAMP1-CTR.34–141 N130D = molecular target: T2, RAMP1-CTR.34–141 N130D (Homo sapiens, UniProt O60894+P30988, N130D/fusion); test: FP saturation binding, RAMP1-CTR.34–141 N130D; conditions: Figure S8D; no enzyme; 10 nM probe, pH 7.4; mean ± SEM, N = 3
T2 sequence (P30988 34-141 N130D): T1 sequence (P30988 34-141) with N97D

[4] = tested on: glucagon-like peptide 1 receptor (GLP-1R); conditions: cited from earlier work
[5] = tested on: glucagon-like peptide 1 receptor (GLP-1R); conditions: cited from earlier work; remark: listed apart in the source
[6] = tested on: PTH type 1 receptor (PTH1R); conditions: cited from earlier work
[7] = tested on: IL-7 receptor α unit (IL-7Rα) ectodomain; conditions: cited from earlier work
CTR = conditions: cited from earlier work
[8] = molecular target: T3, CTR.38–141 N130D (CTR ECD; HEK293S GnTI^−, Endo H) (Homo sapiens, UniProt P30988, N130D); test: FP saturation binding, CTR.38–141 N130D, Endo H; conditions: N130D vs Endo H-treated WT
T3 sequence (P30988 38-141 N130D): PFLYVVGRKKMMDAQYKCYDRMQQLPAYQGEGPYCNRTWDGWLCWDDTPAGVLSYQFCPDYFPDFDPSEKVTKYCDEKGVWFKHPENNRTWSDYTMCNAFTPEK

[9] = molecular target: T4, Glycan-free CTR.38–141 WT (CTR ECD; E. coli) (Homo sapiens, UniProt P30988); test: FP saturation binding, glycan-free CTR.38–141 WT; conditions: glycan-free vs Endo H-treated WT
T4 sequence (P30988 38-141): T3 sequence (P30988 38-141 N130D) with D93N

Compound: calcitonin
- binding affinity enhancement by CTR N-glycosylation (CTR ECD): ~ 10 fold

Compound: PACAP-27
- affinity decrease by tunicamycin [1]: 30 fold

Compound: CC(C)C[C@H](NC(=O)[C@H](CCCNC(=N)N)NC(=O)[C@@H](NC(=O)[C@H](CC(C)C)NC(=O)[C@H](Cc1ccccc1)NC(=O)[C@H](CC(N)=O)NC(=O)[C@H](C)NC(=O)CCCCCNC(=S)Nc1ccc2c(c1)C(=O)OC21c2ccc(O)cc2Oc2cc(O)ccc21)C(C)C)C(=O)N[C@@H](CCC(N)=O)C(=O)N[C@H](C(=O)N[C@@H](Cc1ccc(O)cc1)C(=O)N1CCC[C@H]1C(=O)N[C@@H](CCCNC(=N)N)C(=O)N[C@H](C(=O)N[C@@H](CC(N)=O)C(=O)N[C@H](C(=O)NCC(=O)N[C@@H](C)C(=O)N[C@@H](CC(N)=O)C(=O)N[C@H](C(=O)N[C@@H](Cc1ccc(O)cc1)C(N)=O)[C@@H](C)O)C(C)C)[C@@H](C)O)[C@@H](C)O [FITC-AC413(6–25)] ({FITC-Ahx}-ANFLVRLQTYPRTNVGANTY-NH2; N-terminus and C-terminus assumed)
- pKD [2]: 6.01 ± 0.03
- pKD [3]: < 5.0
- pKD (RAMP1-CTR.34–141 N130D): 5.12 ± 0.07

Compound: GLP-1: GLP-1, ligand of glucagon-like peptide 1 receptor
- affinity, double mutation of two N-glycosylation sites [4]: significantly reduced GLP-1 affinity
- signaling potency, double mutation of two N-glycosylation sites [5]: significantly reduced GLP-1 affinity and signaling potency

Compound: PTH: PTH, ligand of PTH type 1 receptor
- binding affinity, N161D mutation ([6]; N161D mutation of PTH1R): did not change the binding affinity for PTH
- binding affinity after tunicamycin ([6]; human PTH1R expressed in mammalian cells, tunicamycin treatment): no changes in PTH binding affinity

Compound: IL-7: IL-7, ligand of IL-7 receptor α unit
- association rate with N-glycosylated receptor [7]: accelerated association rate
- effect of N-glycosylation on binding affinity [7]: significantly increased IL-7 binding affinity

Compound: salmon calcitonin
- affinity vs human calcitonin (CTR): higher affinity than human calcitonin

Compound: C[C@@H](O)[C@H](NC(=O)[C@H](CC(N)=O)NC(=O)[C@@H](NC(=O)[C@H](CCCNC(=N)N)NC(=O)[C@@H]1CCCN1C(=O)[C@H](Cc1ccc(O)cc1)NC(=S)Nc1ccc2c(c1)C(=O)OC21c2ccc(O)cc2Oc2cc(O)ccc21)[C@@H](C)O)C(=O)NCC(=O)N[C@@H](CO)C(=O)NCC(=O)N[C@H](C(=O)N1CCC[C@H]1C(N)=O)[C@@H](C)O [FITC-sCT(22–32)] ({FITC}-YPRTNTGSGTP-NH2)
- affinity decrease [8]: over 5 fold
- affinity decrease [9]: over 5 fold
